# Source: ChEMBL document CHEMBL1149821, “Antimycobacterial activity of diphenylpyraline derivatives” (Eur J Med Chem, 2008)
# Test system: Mycobacterium tuberculosis
# Test: Antimicrobial activity against Mycobacterium tuberculosis H37Rv at 6.25 ug/ml by alamar blue assay
# Type: functional
# Settings: not given
# Method in brief: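 M. tuberculosis H37Rv (ATCC 27294) tested in the TAACF screening program by microplate Alamar Blue assay (MABA) at a single concentration of 6.25; read-out was percent growth inhibition.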
row,Structure (SMILES),inhibition at 6.25 µg/mL [%]
1,CN1CCC(OC(c2ccc(Cl)cc2)c2ccc(Cl)cc2)CC1,65
2,Clc1ccc(C(OC2CCN(CCc3ccccc3)CC2)c2ccc(Cl)cc2)cc1,56
3,c1ccc(CCN2CCC(OC(c3ccccc3)c3ccccc3)CC2)cc1,8
4,CC(C)[C@H]1C[C@@H](OC(c2ccccc2)c2ccccc2)CCN1CCc1ccccc1 (racemic),0
5,CN1CCC(OC(c2ccccc2)c2ccccc2)CC1(C)C (racemic),18
6,CC1(C)C[C@@H](OC(c2ccccc2)c2ccccc2)CCN1c1ccccc1 (racemic),3
7,CC(C)[C@H]1C[C@@H](OC(c2ccc(Cl)cc2)c2ccc(Cl)cc2)CCN1C (racemic),74
8,CC(C)[C@H]1C[C@@H](OC(c2ccc(Cl)cc2)c2ccc(Cl)cc2)CCN1CCc1ccccc1 (racemic),0
9,CC(C)[C@H]1C[C@@H](OC(c2ccccc2)c2ccccc2)CCN1C (relative stereo),68
10,c1ccc(C(O[C@H]2CCN(c3ccccc3)[C@@H](c3ccccc3)C2)c2ccccc2)cc1 (relative stereo),39
11,c1ccc(C(O[C@H]2CCN(c3ccccc3)[C@H](c3ccccc3)C2)c2ccccc2)cc1 (relative stereo),75
12,CC(C)[C@@H]1C[C@@H](OC(c2ccccc2)c2ccccc2)CCN1C (relative stereo),12
13,CC(C)[C@H]1C[C@@H](OC(c2ccccc2)c2ccccc2)CCN1c1ccccc1 (relative stereo),36
14,CC(C)[C@@H]1C[C@@H](OC(c2ccccc2)c2ccccc2)CCN1c1ccccc1 (relative stereo),7
15,CN1CCC(OC(c2ccccc2)c2ccccc2)CC1.Cl [DIPHENYLPYRALINE HYDROCHLORIDE],5
16,NNC(=O)c1ccncc1 [ISONIAZID],> 99

# Test system: not listed separately
# Test: Cytotoxicity against HEK293 cells by MTT assay
# Type: cell-based
# Settings: human, read-out: LC50 (the source's name)
# Method in brief: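 HEK-293 cells seeded at 12 000 cells/well in DMEM with 10% FCS at 37 °C, 5% CO₂. After 48 h, half the medium was renewed. Hydrochloride salts in 17% glycerine/33% DMSO/50% water were added; vehicle served as control. After 72 h, MTT was added for 3 h, then formazan was solubilised with 10% SDS/0.01 M HCl. A544 (reference 640 nm) was read, and LC50 came from a Boltzmann sigmoidal fit.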
row,Structure (SMILES),CC50 [µg/mL]
1,CN1CCC(OC(c2ccc(Cl)cc2)c2ccc(Cl)cc2)CC1,25.5
2,Clc1ccc(C(OC2CCN(CCc3ccccc3)CC2)c2ccc(Cl)cc2)cc1,17.3
3,c1ccc(CCN2CCC(OC(c3ccccc3)c3ccccc3)CC2)cc1,14.9
4,CC(C)[C@H]1C[C@@H](OC(c2ccccc2)c2ccccc2)CCN1CCc1ccccc1 (racemic),62.8
5,CN1CCC(OC(c2ccccc2)c2ccccc2)CC1(C)C (racemic),105
6,CC1(C)C[C@@H](OC(c2ccccc2)c2ccccc2)CCN1c1ccccc1 (racemic),65.1
7,CC(C)[C@H]1C[C@@H](OC(c2ccc(Cl)cc2)c2ccc(Cl)cc2)CCN1C (racemic),17.9
8,CC(C)[C@H]1C[C@@H](OC(c2ccc(Cl)cc2)c2ccc(Cl)cc2)CCN1CCc1ccccc1 (racemic),76.5
9,CC(C)[C@H]1C[C@@H](OC(c2ccccc2)c2ccccc2)CCN1C (relative stereo),98.1
10,c1ccc(C(O[C@H]2CCN(c3ccccc3)[C@@H](c3ccccc3)C2)c2ccccc2)cc1 (relative stereo),77.8
11,c1ccc(C(O[C@H]2CCN(c3ccccc3)[C@H](c3ccccc3)C2)c2ccccc2)cc1 (relative stereo),112
12,CC(C)[C@@H]1C[C@@H](OC(c2ccccc2)c2ccccc2)CCN1C (relative stereo),69.4
13,CC(C)[C@H]1C[C@@H](OC(c2ccccc2)c2ccccc2)CCN1c1ccccc1 (relative stereo),69.4
14,CC(C)[C@@H]1C[C@@H](OC(c2ccccc2)c2ccccc2)CCN1c1ccccc1 (relative stereo),97.1
15,CN1CCC(OC(c2ccccc2)c2ccccc2)CC1.Cl [DIPHENYLPYRALINE HYDROCHLORIDE],108
16,NNC(=O)c1ccncc1 [ISONIAZID],> 576

# Test system: Mycobacterium tuberculosis
# Test: Antimicrobial activity against Mycobacterium tuberculosis H37Rv by alamar blue assay
# Type: functional
# Settings: not given
# Method in brief: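 M. tuberculosis H37Rv (ATCC 27294) microplate Alamar Blue assay (MABA), run within the TAACF screening program.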
row,Structure (SMILES),MIC [µg/mL]
1,CN1CCC(OC(c2ccccc2)c2ccccc2)CC1.Cl [DIPHENYLPYRALINE HYDROCHLORIDE],64
